Assay outcomes: PubChem BioAssay, several laboratories
Only some compounds are listed: those with a hit (about 2.6% of all), similar ones and a draw of the others.
Lipid droplet = inhibitors of hepatocyte lipid droplet formation, primary screen, imaging, high-throughput imaging, BODIPY stain. AML12 mouse hepatocytes, oleate lipid droplets. inhibition, % at 6.5 µM. AID 1656, 2009. hit rate 0.4% among 240,000;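 active means lipid droplet intensity inhibited by at least 50%, with more than 500 cells counted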
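Test system: AML12 hepatocytes (mouse); reagent: oleate loading, 100 µM; dosing: one dose, 6.5 µM compound; incubation: overnight exposure; signal: fluorescence imaging, 20x objective, two fields per well; read-out basis: % inhibition of corrected integrated BODIPY droplet signal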
MEKK2 mut-MEK5 = MEK5 binding signal on mutant MEKK2 PB1, primary screen, biochemical, multiplex bead flow cytometry, Alexa488-MEK5 | Alexa488-MEK5 binding to MEKK2 mutant | percent response, % at 10 µM | hit rate 0.35% among 290,000 | AID 1530, 2009; in the data active means percent response above about 24%, passing the limit was not always enough
MEKK3 PB1 HTS = modulators of MEKK3-MEK5 PB1 binding, primary screen, biochemical, wildtype MEKK3, multiplex bead flow cytometry, Alexa488-MEK5 | Mitogen-activated protein kinase kinase kinase 3 (Homo sapiens), Q99759 | bead-based flow cytometry, Alexa488-MEK5 binding to MEKK3; actives lie on both sides; 0 = blocked by unlabeled MEK5, 100 = vehicle | binding response (% of control), % at 10 µM | hit rate 1.4% among 290,000 | AID 1529, 2009;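 active means binding response more than 3 SD above or below the average of its plate-row segment, actives on both sides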;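 further: Alexa488 bead fluorescence after subtracting the streptavidin-only scavenger bead signal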
Target sequence (Q99759 whole entry, looked up): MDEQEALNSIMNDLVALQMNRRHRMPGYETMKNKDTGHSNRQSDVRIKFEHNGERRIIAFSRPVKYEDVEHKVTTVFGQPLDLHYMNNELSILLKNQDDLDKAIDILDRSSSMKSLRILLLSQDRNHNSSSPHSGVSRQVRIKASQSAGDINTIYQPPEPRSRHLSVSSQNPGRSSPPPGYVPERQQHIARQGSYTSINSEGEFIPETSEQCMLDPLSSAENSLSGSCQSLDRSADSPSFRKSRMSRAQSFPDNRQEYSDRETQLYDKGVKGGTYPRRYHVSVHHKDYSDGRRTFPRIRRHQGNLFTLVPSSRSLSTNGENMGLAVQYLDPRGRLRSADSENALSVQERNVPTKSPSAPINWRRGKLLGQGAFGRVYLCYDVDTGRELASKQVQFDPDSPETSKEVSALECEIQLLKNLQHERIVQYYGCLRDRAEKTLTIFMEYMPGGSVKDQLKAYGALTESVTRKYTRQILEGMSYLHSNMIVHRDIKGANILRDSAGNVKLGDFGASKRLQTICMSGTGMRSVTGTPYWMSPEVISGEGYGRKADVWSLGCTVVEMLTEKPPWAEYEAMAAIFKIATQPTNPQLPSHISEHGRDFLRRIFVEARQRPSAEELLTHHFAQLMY
MEKK2 WT-MEK5 = modulators of MEK5 binding to wildtype MEKK2, primary screen, biochemical, multiplex bead flow cytometry, Alexa488-MEK5; Mitogen-activated protein kinase kinase kinase 2 (Homo sapiens), Q9Y2U5; Alexa488-MEK5 binding to MEKK2 WT; actives lie on both sides; binding response (% of control), % at 10 µM; hit rate 1.1% among 290,000; in the data active means binding response below about 67% or above about 130%
MEKK2wt confirm = modulators of MEK5 binding to wildtype MEKK2, confirmation, biochemical, single concentration, multiplex bead flow cytometry; shares compounds with MEKK3 PB1 HTS; Alexa488-MEK5 binding to MEKK2 WT; actives lie on both sides; binding response (% of control), % at 10 µM; hit rate 2.4% among 5,900; AID 1892, 2009; in the data active means binding response below about 16% or above about 210%; inactive means in between
MEKK2mut-MEK5 = mutant MEKK2 PB1-MEK5 binding signal retest – biochemical, single concentration, multiplex bead flow cytometry, confirmation | AID 1893, 2009 | Alexa488-MEK5 binding to MEKK2 mutant | percent response, % at 10 µM | shares compounds with MEKK3 PB1 HTS | hit rate 2% among 5,900; in the data active means percent response mostly above about 71%, no sharp cut-off; inactive means mostly below about 38%;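 further: higher means compound restores mutant binding toward wildtype level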
MEKK3-MEK5 inh = MEKK3 wild-type PB1 binding to MEK5, inhibitors, confirmation, biochemical, bead multiplex flow cytometry, single concentration, wildtype; shares compounds with MEKK3 PB1 HTS; Alexa488-MEK5 binding to MEKK3; hits give low values; binding response (% of control), % at 10 µM; hit rate 1.8% among 5,900; AID 1894, 2009;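 active means binding response below 72% of control, or above a set upper limit, though filed actives all read lower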;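 further: 100% = DMSO only wells and 0% = binding blocked by excess unlabeled MEK5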
* = called active by the depositor; [ ] = remark or other dose.

`Cc1ccc(-c2c[n+](CC(=O)N3c4ccccc4Sc4ccccc43)c3n2CCC3)cc1` gave Lipid droplet -1.1, MEKK2 mut-MEK5 29.0, MEKK3 PB1 HTS 105.0, MEKK2 WT-MEK5 152.0*, MEKK2wt confirm 129.0, MEKK2mut-MEK5 27.0 and MEKK3-MEK5 inh 103.0.
For CC(C)C(NC(=O)C1CCCCC1)C(=O)Nc1ccccn1 (stereo not drawn) the results were MEKK2 mut-MEK5 25.0*, MEKK3 PB1 HTS 101.0, MEKK2 WT-MEK5 106.0, MEKK2wt confirm 90.0, MEKK2mut-MEK5 -4.0 and MEKK3-MEK5 inh 99.0.
Brc1ccccc1-c1csnn1 was read as Lipid droplet 16.7, MEKK2 mut-MEK5 9.0, MEKK3 PB1 HTS 111.0 and MEKK2 WT-MEK5 107.0.
For CCOc1cc(CNCCO)cc(Br)c1OCc1ccc(Cl)cc1Cl the results were MEKK2 mut-MEK5 51.0*, MEKK3 PB1 HTS 115.0, MEKK2 WT-MEK5 212.0*, MEKK2wt confirm 204.0, MEKK2mut-MEK5 58.0 and MEKK3-MEK5 inh 110.0.
Screening COc1cc(=O)n(C)c2ccccc12 returned Lipid droplet 10.7, MEKK2 mut-MEK5 6.0, MEKK3 PB1 HTS 92.0 and MEKK2 WT-MEK5 105.0.
`O=C(c1cccc(S(=O)(=O)Nc2cccc(C(F)(F)F)c2)c1)N1CCOCC1` gave Lipid droplet -5.4, MEKK2 mut-MEK5 -10.0, MEKK3 PB1 HTS 94.0 and MEKK2 WT-MEK5 95.0.
`CCOc1ccccc1Nc1nnc(SCC(=O)NC(=O)c2cccn2C)s1` gave Lipid droplet -0.9, MEKK2 mut-MEK5 -1.0, MEKK3 PB1 HTS 107.0 and MEKK2 WT-MEK5 101.0.
Screening CCOC(=O)C1=C(C)Nc2sc(C(=O)c3ccc(C)cc3)c(N)c2C1c1ccc(C(=O)OC)cc1 (stereo not drawn) returned Lipid droplet -7.7, MEKK2 mut-MEK5 1.0, MEKK3 PB1 HTS 149.0*, MEKK2 WT-MEK5 109.0, MEKK2wt confirm 98.0, MEKK2mut-MEK5 -3.0 and MEKK3-MEK5 inh 101.0.
`O=C1C=C(NCc2ccc(Cl)cc2)CC(c2ccco2)C1` (stereo not drawn) gave MEKK2 mut-MEK5 8.0, MEKK3 PB1 HTS 127.0*, MEKK2 WT-MEK5 116.0, MEKK2wt confirm 95.0, MEKK2mut-MEK5 -3.0 and MEKK3-MEK5 inh 96.0.
CC1=N/C(=C\c2ccc([N+](=O)[O-])cc2)C(=O)N1c1ccc(Br)c(C)c1 was read as MEKK2 mut-MEK5 -8.0, MEKK3 PB1 HTS 82.0*[inhibitor], MEKK2 WT-MEK5 -2.0*, MEKK2wt confirm 92.0, MEKK2mut-MEK5 -5.0 and MEKK3-MEK5 inh 101.0.
Screening CCn1c(SCC(=O)Nc2cccc(OC)c2)nc2ccccc2c1=O returned Lipid droplet 0.9, MEKK2 mut-MEK5 9.0, MEKK3 PB1 HTS 107.0 and MEKK2 WT-MEK5 109.0.
`c1ccc(N2CCN(c3nc4ccccc4[nH]3)CC2)nc1` gave Lipid droplet 21.4, MEKK2 mut-MEK5 -4.0, MEKK3 PB1 HTS 74.0*[inhibitor], MEKK2 WT-MEK5 84.0, MEKK2wt confirm 94.0, MEKK2mut-MEK5 -6.0 and MEKK3-MEK5 inh 93.0.
Screening Cc1ccc(CNS(=O)(=O)c2ccc(C)s2)cc1 returned Lipid droplet -11.8, MEKK2 mut-MEK5 -2.0, MEKK3 PB1 HTS 103.0 and MEKK2 WT-MEK5 105.0.
`CCOc1ccc(NC(=O)CSc2nnc(-c3cc(C)[nH]n3)n2N)cc1` gave Lipid droplet -4.2, MEKK2 mut-MEK5 1.0, MEKK3 PB1 HTS 101.0 and MEKK2 WT-MEK5 101.0.
Screening O=C(NN1C(=O)c2ccc(-c3ccc4c(c3)C(=O)N(NC(=O)c3cccnc3)C4=O)cc2C1=O)c1cccnc1 returned Lipid droplet 3.1, MEKK2 mut-MEK5 1.0, MEKK3 PB1 HTS 135.0*, MEKK2 WT-MEK5 114.0, MEKK2wt confirm 100.0, MEKK2mut-MEK5 2.0 and MEKK3-MEK5 inh 99.0.
Cc1ccc(-c2nc(C(=O)NCCCN(C)C)cc3c2[nH]c2ccccc23)cc1 was read as Lipid droplet -2.5, MEKK2 mut-MEK5 21.0, MEKK3 PB1 HTS 103.0, MEKK2 WT-MEK5 146.0*, MEKK2wt confirm 156.0, MEKK2mut-MEK5 42.0 and MEKK3-MEK5 inh 109.0.
`Cc1ccc2nc(/C(C#N)=C\c3ccc([N+](=O)[O-])o3)[nH]c2c1` gave MEKK2 mut-MEK5 -10.0, MEKK3 PB1 HTS 70.0*[inhibitor], MEKK2 WT-MEK5 77.0, MEKK2wt confirm 96.0, MEKK2mut-MEK5 -3.0 and MEKK3-MEK5 inh 98.0.
`C=CCN1C(=O)N/C(=C/c2ccc(C)o2)C1=O` gave Lipid droplet 1.3, MEKK2 mut-MEK5 26.0, MEKK3 PB1 HTS 102.0 and MEKK2 WT-MEK5 96.0.
CCCCCCOC(=O)C(C#N)c1nc2ccccc2nc1N1CCN(CC)CC1 (stereo not drawn) was read as MEKK2 mut-MEK5 30.0, MEKK3 PB1 HTS 104.0, MEKK2 WT-MEK5 158.0*, MEKK2wt confirm 145.0, MEKK2mut-MEK5 21.0 and MEKK3-MEK5 inh 101.0.
Screening Cn1c(=O)[nH]c(=O)c2[nH]c(N(Cc3ccccc3)Cc3ccccc3)nc21 returned MEKK2 mut-MEK5 15.0, MEKK3 PB1 HTS 122.0*, MEKK2 WT-MEK5 121.0, MEKK2wt confirm 98.0, MEKK2mut-MEK5 0.0 and MEKK3-MEK5 inh 101.0.
`N#Cc1ccc(Cn2c(=O)c(C#N)c3n(c2=O)CCC3)cc1` gave MEKK2 mut-MEK5 -21.0, MEKK3 PB1 HTS 0.0*[inhibitor], MEKK2 WT-MEK5 0.0*[inhibitor], MEKK2wt confirm 106.0, MEKK2mut-MEK5 6.0 and MEKK3-MEK5 inh 104.0.
For CC1CCN(S(=O)(=O)c2ccc(S(=O)(=O)NCC(=O)C(C)(C)C)cc2)CC1 the results were Lipid droplet 9.9, MEKK2 mut-MEK5 -22.0, MEKK3 PB1 HTS 23.0*[inhibitor], MEKK2 WT-MEK5 32.0*[inhibitor], MEKK2wt confirm 96.0, MEKK2mut-MEK5 -7.0 and MEKK3-MEK5 inh 99.0.
For O=[N+]([O-])c1ccccc1NCCNS(=O)(=O)c1ccc(Cl)cc1 the results were Lipid droplet -28.6, MEKK2 mut-MEK5 1.0, MEKK3 PB1 HTS 105.0 and MEKK2 WT-MEK5 101.0.
For CC1CCCCN1CCNC(=O)C1CCN(S(=O)(=O)N2CCCCC2)CC1 (stereo not drawn) the results were MEKK2 mut-MEK5 2.0, MEKK3 PB1 HTS 101.0 and MEKK2 WT-MEK5 102.0.
